ChEMBL document CHEMBL4842360, “Discovery of a Bicyclic Peptidyl Pan-Ras Inhibitor” (J Med Chem, 2021)
One block for each molecule: values may come before it. Numbered stars: 1 amine (or outer) side, 2 acyl side, 3 side chain; on linkers, the order of the positions; unused ones are H or OH. Bridge positions count the residues as written; N and C are the ends. Square brackets hold non-standard residues; d marks the D form. Peptide text beside a SMILES is read from it. Trimesoyl = O=C(c1cc(C(=O)[*:2])cc(C(=O)[*:3])c1)[*:1]; Phe(4-F) = N[C@@H](Cc1ccc(F)cc1)C(=O)O; 2Nal = N[C@@H](Cc1ccc2ccccc2c1)C(=O)O; d2Nal = N[C@H](Cc1ccc2ccccc2c1)C(=O)O; X1 = CCCCCCC[C@H](N[*:1])C(=O)[*:2]; Phg = N[C@H](C(=O)O)c1ccccc1; dNle = CCCC[C@@H](N)C(=O)O; Nle = CCCC[C@H](N)C(=O)O; Orn = NCCC[C@H](N)C(=O)O; Dap = NC[C@H](N)C(=O)O; X2 = C(C[*:1])C[*:2]; βAla = NCCC(=O)O

What was measured:
NCI-H358 [1] = test: Antiproliferative activity against human NCI-H358 cells incubated for 96 hrs by MTT assay; type: functional, cell-based
Outline: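 H358 cells at 5,000/well, grown overnight, treated with serially diluted peptide (0–40 μM) in 10% FBS medium for 96 h at 37 °C. MTT added for 4 h, formazan solubilized overnight in SDS-HCl, absorbance read at 570 nm.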

[2] = Drug localization in cytosol of human HeLa cells assessed as mean fluorescence intensity at 5 uM incubated for 2 hrs by flow cytometry relative to relative to extracellular concentration; type: ADME, subcellular
GTPase KRas [3] = target: T1, GTPase KRas (Homo sapiens, UniProt P01116, G12V); test: Inhibition of His6-tagged KRas G12V mutant (unknown origin) expressed in Escherichia coli BL21(DE3) cells assessed as reduction in Ras/GST-fused Raf RBD interaction incubated for 1 hr by HTRF assay; conditions: read-out: IC50
T1 sequence (P01116 whole entry G12V, the tested form may be a part): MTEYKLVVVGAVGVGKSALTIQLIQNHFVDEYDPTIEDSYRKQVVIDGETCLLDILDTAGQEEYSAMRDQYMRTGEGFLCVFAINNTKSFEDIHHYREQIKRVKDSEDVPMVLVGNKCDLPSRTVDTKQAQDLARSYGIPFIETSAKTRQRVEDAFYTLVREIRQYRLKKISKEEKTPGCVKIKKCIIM

NCI-H358 [4] = test: Antiproliferative activity against human NCI-H358 cells incubated for 96 hrs by Celltiter-Glo assay; type: functional, cell-based; conditions: Homo sapiens, NCI-H358, 96 h; read-out: EC50
NCI-H1299 [5] = test: Induction of apoptosis in human NCI-H1299 cells by MTT assay; type: functional, cell-based
GTPase KRas [6] = target: T1, GTPase KRas; test: Inhibition of GPPNP bound KRAS G12V mutant (unknown origin) assessed as reduction in KRAS/GST-fused Raf RBD interaction incubated for 2 hrs by HTRF assay
NCI-H1299 [7] = test: Induction of apoptosis in human NCI-H1299 cells incubated for 24 hrs by MTT assay; type: functional, cell-based; conditions: NCI-H1299, 24 h
GTPase KRas [8] = target: GTPase KRas (Homo sapiens, UniProt P01116, G12D); test: Binding affinity to recombinant human KRAS G12D mutant incubated for 0.5 hrs by ELISA
Sequence of GTPase KRas (Homo sapiens, UniProt P01116, G12D) (P01116 whole entry G12D): as the sequence (P01116 whole entry G12V, the tested form may be a part) above, with V12D counted along it

PANC-1 = test: Antitumor activity against human PANC-1 cells xenografted in BALB/c mouse assessed as inhibition of cell growth at 40 mg/kg, iv administered once every 2 days for 4 weeks; type: functional; conditions: PANC-1, iv, 672 h, read-out: GI
[9] = Homo sapiens, NCI-H358, 96 h, read-out: EC50

EC50 (NCI-H358 [1]; [9]): 24 µM
SMILES: CCCC[C@H](NC(=O)CNC(=O)C[C@H](CCC)NC(=O)[C@@H]1CNC(=O)c2cc3cc(c2)C(=O)N[C@H](Cc2ccc4ccccc4c2)C(=O)N[C@@H](CO)C(=O)N[C@@H](CCC(N)=O)C(=O)N[C@H](Cc2ccc4ccccc4c2)C(=O)N[C@@H](c2ccccc2)C(=O)N[C@@H](CCCCNC3=O)C(=O)N[C@H](Cc2ccccc2)C(=O)N[C@@H](C)C(=O)N[C@H](CCCNC(=N)N)C(=O)N[C@@H](CCCNC(=N)N)C(=O)N1)C(=O)N[C@H](CCCNC(=N)N)C(N)=O

IC50 (GTPase KRas [3]): 0.51 µM
EC50 (NCI-H358 [4]): 3.2 µM
SMILES: C[C@@H]1NC(=O)[C@@H](Cc2ccccc2)NC(=O)[C@@H]2CCCCNC(=O)c3cc(cc(c3)C(=O)N[C@H](Cc3ccc4ccccc4c3)C(=O)N[C@@H](CO)C(=O)N[C@@H](CC(N)=O)C(=O)N[C@H](Cc3ccc4ccccc4c3)C(=O)N[C@@H](c3ccccc3)C(=O)N2)C(=O)NC[C@@H](C(=O)N[C@@H](CCN)CC(=O)N[C@H](CCCNC(=N)N)C(=O)N[C@@H](Cc2ccccc2)C(=O)N[C@H](C)C(N)=O)NC(=O)[C@H](CCCNC(=N)N)NC(=O)[C@@H](CCCNC(=N)N)NC1=O

IC50 (GTPase KRas [3]): 0.28 µM
EC50 (NCI-H358 [4]): 8.4 µM
SMILES: C[C@@H]1NC(=O)[C@@H](Cc2ccccc2)NC(=O)[C@@H]2CCCCNC(=O)c3cc(cc(c3)C(=O)N[C@H](Cc3ccc4ccccc4c3)C(=O)N[C@@H](CO)C(=O)N[C@@H](CC(N)=O)C(=O)N[C@H](Cc3ccc4ccccc4c3)C(=O)N[C@@H](c3ccccc3)C(=O)N2)C(=O)NC[C@@H](C(=O)N[C@@H](CC(N)=O)C(=O)N[C@H](CCCNC(=N)N)C(=O)N[C@@H](Cc2ccccc2)C(=O)N[C@H](C)C(N)=O)NC(=O)[C@H](CCCNC(=N)N)NC(=O)[C@@H](CCCNC(=N)N)NC1=O

EC50 (NCI-H1299 [5]): 3 µM
SMILES: CCCC[C@H]1NC(=O)[C@H](Cc2ccc(F)cc2)NC(=O)[C@H](CCCNC(=N)N)NC(=O)[C@@H](Cc2ccc3ccccc3c2)NC(=O)[C@H](CCCNC(=N)N)NC(=O)[C@H](CCCNC(=N)N)NC(=O)[C@H](CCCNC(=N)N)NC(=O)[C@@H](C)NC(=O)[C@H]([C@@H](C)O)NC(=O)[C@H](Cc2c[nH]c3ccccc23)NC(=O)[C@H](CCC(N)=O)NC1=O (cyclo(WT[dA]RRR[d2Nal]R[Phe(4-F)][dNle]Q))

Drug uptake [2]: 120%
SMILES: N=C(N)NCCC[C@@H]1NC(=O)[C@H](Cc2ccc3ccccc3c2)NC(=O)[C@@H](Cc2ccccc2)NC(=O)[C@H](Cc2ccccc2)NC(=O)[C@H](CCC(N)=O)NC(=O)[C@@H](CCCNC(=N)N)NC(=O)[C@H](CCCNC(=N)N)NC(=O)[C@@H](CCCNC(=N)N)NC1=O (cyclo([2Nal]R[dR]R[dR]QF[dF]))

EC50 (NCI-H358 [1]; nci-h358): Not Active
SMILES: CC(C)[C@@H](NC(=O)C[C@H](CCN)NC(=O)[C@@H]1CNC(=O)c2cc3cc(c2)C(=O)N[C@H](Cc2ccc4ccccc4c2)C(=O)N[C@@H](CO)C(=O)N[C@@H](CCC(N)=O)C(=O)N[C@H](Cc2ccc4ccccc4c2)C(=O)N[C@@H](c2ccccc2)C(=O)N[C@@H](CCCCNC3=O)C(=O)N[C@H](Cc2ccccc2)C(=O)N[C@@H](C)C(=O)N[C@H](CCCNC(=N)N)C(=O)N[C@@H](CCCNC(=N)N)C(=O)N1)C(=O)N[C@H](C)CC(=O)N[C@H](Cc1c[nH]c2ccccc12)C(=O)NCCC(N)=O

IC50 (GTPase KRas [3]): 0.5 µM
EC50 (NCI-H358 [4]): 4.4 µM
SMILES: C[C@@H]1NC(=O)[C@@H](Cc2ccccc2)NC(=O)[C@@H]2CCCCNC(=O)c3cc(cc(c3)C(=O)N[C@H](Cc3ccc4ccccc4c3)C(=O)N[C@@H](CO)C(=O)N[C@@H](CC(N)=O)C(=O)N[C@H](Cc3ccc4ccccc4c3)C(=O)N[C@@H](c3ccccc3)C(=O)N2)C(=O)NC[C@@H](C(=O)N[C@@H](CC(N)=O)C(=O)N[C@H](CCCNC(=N)N)C(=O)N[C@@H](Cc2ccc(F)c(F)c2)C(=O)N[C@H](C)C(N)=O)NC(=O)[C@H](CCCNC(=N)N)NC(=O)[C@@H](CCCNC(=N)N)NC1=O

Kd (GTPase KRas [8]): 0.022 µM
SMILES: CCCCCCC[C@@H]1NC(=O)[C@@H]2CSCCCSC[C@H](NC(=O)[C@H](Cc3c[nH]c4ccccc34)NC(=O)[C@@H]3CCCN3C(=O)[C@H](CC(=O)O)NC(=O)[C@H](Cc3ccc(F)cc3)NC(=O)[C@H](CO)NC1=O)C(=O)NCCC(=O)N1CCC[C@H]1C(=O)N[C@@H](CCCC)C(=O)N2 (cyclo(C[X1]S[Phe(4-F)]DPWC[βAla]P[Nle]); linker 1-8 via X2)
inhibition in vivo at 40 mg/kg (PANC-1): 65%

IC50 (GTPase KRas [3]): 0.23 µM
EC50 (NCI-H358 [4]): 7.5 µM
SMILES: C[C@@H]1NC(=O)[C@@H](Cc2ccccc2)NC(=O)[C@@H]2CCCCNC(=O)c3cc(cc(c3)C(=O)N[C@H](Cc3ccc4ccccc4c3)C(=O)N[C@@H](CO)C(=O)N[C@@H](CC(N)=O)C(=O)N[C@H](Cc3ccc4ccccc4c3)C(=O)N[C@@H](c3ccccc3)C(=O)N2)C(=O)NC[C@@H](C(=O)N[C@@H](CCC(N)=O)C(=O)N[C@H](CCCNC(=N)N)C(=O)N[C@@H](Cc2ccccc2)C(=O)N[C@H](C)C(N)=O)NC(=O)[C@H](CCCNC(=N)N)NC(=O)[C@@H](CCCNC(=N)N)NC1=O

Continued, molecule first:

SMILES: C[C@@H]1NC(=O)[C@@H](Cc2ccccc2)NC(=O)[C@@H]2CCCCNC(=O)c3cc(cc(c3)C(=O)N[C@H](Cc3ccc4ccccc4c3)C(=O)N[C@@H](CO)C(=O)N[C@@H](CCC(N)=O)C(=O)N[C@H](Cc3ccc4ccccc4c3)C(=O)N[C@@H](c3ccccc3)C(=O)N2)C(=O)NC[C@@H](C(=O)N[C@@H](CCN)CC(=O)N[C@H](CCCNC(=N)N)C(=O)N[C@@H](Cc2ccc(F)cc2)C(=O)N[C@H](C)C(=O)N[C@@H](CCCCN)C(N)=O)NC(=O)[C@H](CCCNC(=N)N)NC(=O)[C@@H](CCCNC(=N)N)NC1=O
EC50 (NCI-H358 [1]; [9]): 17 µM

SMILES: C[C@@H]1NC(=O)[C@@H](Cc2ccccc2)NC(=O)[C@@H]2CCCCNC(=O)c3cc(cc(c3)C(=O)N[C@H](Cc3ccc4ccccc4c3)C(=O)N[C@@H](CO)C(=O)N[C@@H](CCC(N)=O)C(=O)N[C@H](Cc3ccc4ccccc4c3)C(=O)N[C@@H](c3ccccc3)C(=O)N2)C(=O)NC[C@@H](C(=O)N[C@@H](CCCN)C(=O)N[C@H](CCCNC(=N)N)C(=O)N[C@@H](Cc2ccc(F)cc2)C(=O)N[C@H](C)C(=O)N[C@@H](CCCCN)C(N)=O)NC(=O)[C@H](CCCNC(=N)N)NC(=O)[C@@H](CCCNC(=N)N)NC1=O ([d2Nal]SQ[d2Nal][Phg]K[dF]A[dR]R[Dap][Orn][dR][Phe(4-F)][dA]K-NH2; linker N-6-11 via Trimesoyl)
Drug uptake [2]: Active

SMILES: C[C@@H]1NC(=O)[C@@H](Cc2ccccc2)NC(=O)[C@@H]2CCCCNC(=O)c3cc(cc(c3)C(=O)N[C@H](Cc3ccc4ccccc4c3)C(=O)N[C@@H](CO)C(=O)N[C@@H](CCC(N)=O)C(=O)N[C@H](Cc3ccc4ccccc4c3)C(=O)N[C@@H](c3ccccc3)C(=O)N2)C(=O)NC[C@@H](C(=O)N[C@@H](CCN)CC(=O)N[C@H](CC(N)=O)C(=O)N[C@H](Cc2ccc(O)cc2)C(=O)N[C@@H](C(N)=O)[C@H](C)O)NC(=O)[C@H](CCCNC(=N)N)NC(=O)[C@@H](CCCNC(=N)N)NC1=O
EC50 (NCI-H358 [1]; nci-h358): Not Active

SMILES: CC(C)C[C@@H](NC(=O)[C@H](CCC(N)=O)NC(=O)CNC(=O)[C@@H]1CNC(=O)c2cc3cc(c2)C(=O)N[C@H](Cc2ccc4ccccc4c2)C(=O)N[C@@H](CO)C(=O)N[C@@H](CCC(N)=O)C(=O)N[C@H](Cc2ccc4ccccc4c2)C(=O)N[C@@H](c2ccccc2)C(=O)N[C@@H](CCCCNC3=O)C(=O)N[C@H](Cc2ccccc2)C(=O)N[C@@H](C)C(=O)N[C@H](CCCNC(=N)N)C(=O)N[C@@H](CCCNC(=N)N)C(=O)N1)C(=O)N[C@H](CCCNC(=N)N)C(=O)N[C@@H](CCCCN)C(N)=O
EC50 (NCI-H358 [1]; nci-h358): Not Active

SMILES: CC[C@@H](C)[C@@H]1NC(=O)[C@H](Cc2cn(CCc3c(C)[nH]c4cc(Cl)cc(Cl)c34)nn2)NC(=O)[C@@H](CC(N)=O)NC(=O)[C@H](CCCNC(=N)N)NC(=O)[C@H](Cc2ccccc2)NC(=O)[C@@H](CC(C)C)NC(=O)[C@@H](C)NC(=O)c2cc3cc(c2)C(=O)NC[C@@H](C(N)=O)NC(=O)[C@H](CCCNC(=N)N)NC(=O)[C@H](CCCNC(=N)N)NC(=O)[C@H](CCCNC(=N)N)NC(=O)[C@H](CCCNC(=N)N)NC(=O)[C@H](Cc2ccc4ccccc4c2)NC(=O)[C@H](Cc2ccccc2)NC(=O)C(CCCCNC3=O)NC(=O)[C@H](CC(=O)O)NC1=O (some centres not stated)
IC50 (GTPase KRas [6]): 3.4 µM
EC50 (NCI-H1299 [7]): 8 µM

SMILES: C[C@H](NC(=O)[C@@H]1CNC(=O)c2cc3cc(c2)C(=O)N[C@H](Cc2ccc4ccccc4c2)C(=O)N[C@@H](CO)C(=O)N[C@@H](CCC(N)=O)C(=O)N[C@H](Cc2ccc4ccccc4c2)C(=O)N[C@@H](c2ccccc2)C(=O)N[C@@H](CCCCNC3=O)C(=O)N[C@H](Cc2ccccc2)C(=O)N[C@@H](C)C(=O)N[C@H](CCCNC(=N)N)C(=O)N[C@@H](CCCNC(=N)N)C(=O)N1)C(=O)N[C@H](CCCNC(=N)N)C(=O)N[C@H](Cc1ccccc1)C(=O)N[C@@H](Cc1ccc(F)cc1)C(N)=O
EC50 (NCI-H358 [1]; [9]): 19 µM

SMILES: C[C@@H]1NC(=O)[C@@H](Cc2ccccc2)NC(=O)[C@@H]2CCCCNC(=O)c3cc(cc(c3)C(=O)N[C@H](Cc3ccc4ccccc4c3)C(=O)N[C@@H](CO)C(=O)N[C@@H](CCC(N)=O)C(=O)N[C@H](Cc3ccc4ccccc4c3)C(=O)N[C@@H](c3ccccc3)C(=O)N2)C(=O)NC[C@@H](C(=O)N[C@@H](CCC(=O)O)C(=O)N[C@@H](Cc2cnc[nH]2)C(=O)N2CCC[C@@H]2C(=O)N[C@H](Cc2ccc(O)cc2)C(=O)N[C@@H](CCCCN)C(N)=O)NC(=O)[C@H](CCCNC(=N)N)NC(=O)[C@@H](CCCNC(=N)N)NC1=O
EC50 (NCI-H358 [1]; nci-h358): Not Active
